Screening data deposited in PubChem by several laboratories.
Most compounds without a hit are left out; they make up all but 6.4% or so of the library.
CHOP inh: blocks CHOP induction under ER stress | CHO-K1 CHOP-promoter luciferase, tunicamycin-induced, 15-18 h | inhibition, % at 10 µM | 3.8% of 220,000 active;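 active = compounds that reduced the stress-induced luciferase reporter signal by more than about 70% of percent inhibition, limit read from the data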;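 also: 0% = tunicamycin plus vehicle and 100% = wells without tunicamycin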
Tb MetRS inh: Trypanosoma brucei MetRS inhibition. purified T. brucei MetRS, ATP depletion, Kinase-Glo luminescence. inhibition, % at 11.9 µM. 0.4% of 360,000 active;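 active = inhibition above a per-plate cutoff of the control wells' mean inhibition plus 3 SD, cut at about 5.5% in these data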;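 also: 0% = DMSO wells median and 100% = median of wells with control inhibitor compound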
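technique = Kinase-Glo luminescence, ATP depletion format | system = purified MetRS (methionyl-tRNA synthetase) enzyme from Trypanosoma brucei | timing = 15 min preincubation, 2 h reaction, all 25 °C | evaluation = percent inhibition versus plate control medians | dosing = single dose, 11.9 µM final nominal, 0.9% final DMSO | also added = substrates ATP, L-methionine and bulk Escherichia coli tRNA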
MPTP block: inhibitors of mitochondrial permeability transition pore | inhibition, % at 10 µM | isolated mouse mitochondria, Ca2+ swelling absorbance, 30 min | 1.4% of 360,000 active;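 active = inhibition of 50% or more, scaled per plate between neutral and stimulator controls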;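 also: 0% = DMSO wells given calcium and 100% = 1 mM EGTA wells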
EBV gp42 block: EBV gp42 inhibition; inhibition, % (tested at 21.74 µM); Fluorescence polarization binding assay, mP read-out; 0.42% of 220,000 active; Q1HVG2; AID 1085; in the data active = inhibition above about 50%
Target sequence (Q1HVG2 whole entry, looked up): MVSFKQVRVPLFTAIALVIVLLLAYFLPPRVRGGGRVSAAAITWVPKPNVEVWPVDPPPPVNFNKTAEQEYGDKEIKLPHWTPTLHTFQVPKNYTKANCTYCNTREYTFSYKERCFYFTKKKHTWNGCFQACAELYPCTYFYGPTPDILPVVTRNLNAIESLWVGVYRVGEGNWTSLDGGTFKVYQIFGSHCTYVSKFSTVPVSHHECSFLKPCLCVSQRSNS
NR3A LBD binder: modulates the human NR3A ligand-binding domain. Tm shift relative to glycine control, % at 25 µM. 2.5% of 340,000 active. NR3A LBD differential scanning fluorimetry, Tm shift; 0% = protein alone, 100% = glycine-bound protein;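 active = melting temperature shift of at least 10% of the positive control shift, at one fixed dose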
WT yeast gro inh: growth inhibition of WT yeast, mitochondrial fusion screen | inhibition, % at 10 µM | mitochondrial fusion phenotypic screen, WT strain | 2.1% of 190,000 active; in the data active = inhibition above about 58%; tested in S. cerevisiae
Tb MetRS conf: confirmation of Trypanosoma brucei MetRS inhibitors; shares compounds with Tb MetRS inh; T. brucei MetRS enzyme, luminescence (ATP depletion); inhibition, % at 11.9 µM; 93% of 1,400 active; in the data active = inhibition above about 7%
Jurkat tox: counter-screen for T. brucei MetRS inhibitors: Jurkat cell cytotoxicity. shares compounds with Tb MetRS inh. Jurkat cells viability, ATP luminescence. inhibition, % at 8.3 µM. 12% of 1,400 active. AID 624413; in the data active = inhibition above about 15%;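 also: 0% = vehicle and 100% = reference inhibitor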
Tb MetRS inh FP: orthogonal test for Trypanosoma brucei MetRS inhibitors; shares compounds with Tb MetRS inh; purified T. brucei MetRS, fluorescence polarization; inhibition, % at 11.9 µM; 44% of 1,400 active; in the data active = inhibition above about 17%;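 also: 0% = vehicle wells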
The depositor's hits bear a star.

What do the screens show for `Cc1ccc(Nc2nc3ccccc3[nH]2)nc1`?
CHOP inh: -43; Tb MetRS inh: 8.1*; MPTP block: -1; EBV gp42 block: -10; NR3A LBD binder: 5; WT yeast gro inh: 44; Tb MetRS conf: 26*; Jurkat tox: -1; Tb MetRS inh FP: 13

How did CCN1CCc2c(sc(NC(=O)C3CCCCC3)c2C(=O)OC)C1 do in these assays?
Tb MetRS inh: 0; MPTP block: 47; NR3A LBD binder: -1

What do the screens show for `O=C(CNc1cc(S(=O)(=O)N2CCOCC2)ccc1N1CCCC1)Nc1ccc(Cl)cc1`?
Tb MetRS inh: 48*; MPTP block: 0; NR3A LBD binder: -2; Tb MetRS conf: 65*; Jurkat tox: 3; Tb MetRS inh FP: 35*

How did CCOC(=O)C1=C(O)/C(=C\c2ccc(CNS(=O)(=O)c3ccc(Br)cc3)o2)N=C1C do in these assays?
CHOP inh: 22; Tb MetRS inh: 0; MPTP block: 1; EBV gp42 block: 8; NR3A LBD binder: -3; WT yeast gro inh: -21

How did COc1ccc(N2C[C@H](CSC)[C@@H](CC(=O)Nc3ccc(Br)cc3)C2=O)cc1 do in these assays?
Tb MetRS inh: 19*; MPTP block: 1; Tb MetRS conf: 43*; Jurkat tox: 0; Tb MetRS inh FP: 19*

How did CCNC(=O)CC1SC(=Nc2ccc(C)cc2)NC1=O (stereo not drawn) do in these assays?
CHOP inh: 13; Tb MetRS inh: 0; MPTP block: 0; EBV gp42 block: 4; NR3A LBD binder: -1; WT yeast gro inh: -18

How did COc1ccc(-c2coc3c(C(=O)Nc4cccc(C(C)=O)c4)cccc23)c(C)c1 do in these assays?
Tb MetRS inh: 7.6*; MPTP block: 1; Tb MetRS conf: 1; Jurkat tox: 8; Tb MetRS inh FP: 21*

How did COc1ccccc1NC(=O)CSc1nc2nccnc2c(=O)n1Cc1cccs1 do in these assays?
Tb MetRS inh: 0; MPTP block: -2; NR3A LBD binder: 2

How did O=C(Cc1ccc(Br)cc1)N/N=C/c1ccc(-c2cccc(C(=O)O)c2)o1 do in these assays?
CHOP inh: 12; Tb MetRS inh: 6.9*; MPTP block: 1; EBV gp42 block: 6; NR3A LBD binder: 0; Tb MetRS conf: 16*; Jurkat tox: 0; Tb MetRS inh FP: 5

How did COCCOc1ccc(C(F)(F)F)cc1NC(=O)c1ccccc1F do in these assays?
CHOP inh: 22; Tb MetRS inh: 0; MPTP block: 2; EBV gp42 block: -5; NR3A LBD binder: -3; WT yeast gro inh: -6

What do the screens show for `O=C(NC(=S)NNC(=O)c1cnccn1)c1ccc(Cl)cc1`?
CHOP inh: 60; Tb MetRS inh: 5.9*; MPTP block: -1; EBV gp42 block: -14; NR3A LBD binder: -2; Tb MetRS conf: 2; Jurkat tox: 6; Tb MetRS inh FP: -5

How did Nc1ncnc2nc(SCCOc3ccc(Cl)cc3)[nH]c12 do in these assays?
CHOP inh: 30; Tb MetRS inh: 5.7*; MPTP block: 2; EBV gp42 block: -6; NR3A LBD binder: 3; WT yeast gro inh: 9; Tb MetRS conf: 14*; Jurkat tox: -12; Tb MetRS inh FP: 2

How did O=c1c(O[C@@H]2O[C@H](CO)[C@H](O)[C@H](O)[C@H]2O)c(-c2ccc(O)c(O)c2)oc2cc(O)cc(O)c12 do in these assays?
CHOP inh: -12; EBV gp42 block: -11; WT yeast gro inh: -3

Results for CCc1c(O)nc(SCC(=O)Nc2ccc(Br)cc2)n(-c2ccc(C)cc2)c1=O ?
Tb MetRS inh: 6.4*; MPTP block: 0; NR3A LBD binder: -6; Tb MetRS conf: 22*; Jurkat tox: 1; Tb MetRS inh FP: 2

Results for Cc1csc(NC(=O)Cc2ccc(F)cc2)n1 ?
Tb MetRS inh: 2; MPTP block: 3; NR3A LBD binder: 1

Results for Cc1cccc(-c2cc3nc4c(c(N5CCCC(O)C5)n3n2)CCC4)c1 (stereo not drawn) ?
CHOP inh: 18; Tb MetRS inh: 0; MPTP block: 2; EBV gp42 block: -14; NR3A LBD binder: -2; WT yeast gro inh: 17

What do the screens show for `O=C1CC(N(O)c2ccccc2)C(=O)N1c1cc(Cl)cc(Cl)c1` (stereo not drawn)?
CHOP inh: 2; Tb MetRS inh: 13*; MPTP block: 0; EBV gp42 block: -22; NR3A LBD binder: -2; WT yeast gro inh: -1; Tb MetRS conf: 65*; Jurkat tox: -9; Tb MetRS inh FP: 28*

How did Cc1c(-c2ccc(Br)cc2)nc2ccccn12 do in these assays?
CHOP inh: 34; Tb MetRS inh: 12*; MPTP block: -2; EBV gp42 block: -3; NR3A LBD binder: -2; WT yeast gro inh: 7; Tb MetRS conf: 23*; Jurkat tox: 0; Tb MetRS inh FP: 13

How did Clc1ccc(CN=C2Nc3ccccc3CS2)cc1 do in these assays?
CHOP inh: 65; Tb MetRS inh: 12*; MPTP block: 3; EBV gp42 block: -4; NR3A LBD binder: -13; WT yeast gro inh: 2; Tb MetRS conf: 25*; Jurkat tox: 2; Tb MetRS inh FP: 14

Results for Cc1ccc(NC(NC(=O)Cc2ccccc2)C(Cl)(Cl)Cl)cc1 (stereo not drawn) ?
CHOP inh: 15; Tb MetRS inh: 0; MPTP block: 48; EBV gp42 block: -32; NR3A LBD binder: -5; WT yeast gro inh: 18

Results for Cc1cc2c(cc(C(=O)N3CCC(C(=O)NC4CCCC4)CC3)n2Cc2c(F)cccc2Cl)o1 ?
CHOP inh: 33; Tb MetRS inh: -1; MPTP block: -2; EBV gp42 block: -20; NR3A LBD binder: 0; WT yeast gro inh: -3

How did O=C(CSc1nnc2c(n1)[nH]c1ccccc12)Nc1nncs1 do in these assays?
Tb MetRS inh: 24*; MPTP block: -1; NR3A LBD binder: 0; Tb MetRS conf: 43*; Jurkat tox: -3; Tb MetRS inh FP: 19*

What do the screens show for `O=C(Nc1nncs1)c1cc2c(s1)CCC2`?
CHOP inh: 6; Tb MetRS inh: -1; MPTP block: -2; EBV gp42 block: -13; NR3A LBD binder: 2; WT yeast gro inh: -16

Results for O=C(C(=O)N1CCCc2ccccc21)c1c[nH]c2ccccc12 ?
CHOP inh: 7; Tb MetRS inh: 8.2*; MPTP block: 2; EBV gp42 block: 10; NR3A LBD binder: 0; WT yeast gro inh: 4; Tb MetRS conf: 13*; Jurkat tox: 7; Tb MetRS inh FP: 3

How did CCc1cc(Cn2nc(-c3ccccc3)cc2C(=O)NCc2cccc(Br)c2)on1 do in these assays?
Tb MetRS inh: 53*; MPTP block: 48; NR3A LBD binder: 2; Tb MetRS conf: 77*; Jurkat tox: 4; Tb MetRS inh FP: 69*
